The text below walks through data of ChEMBL document CHEMBL3414452, “Synthesis and in vitro antiplasmodial evaluation of 7-chloroquinoline-chalcone and 7-chloroquinoline-ferrocenylchalcone conjugates” (Eur J Med Chem, 2015).

In one data set the test system is Plasmodium falciparum. Nature of the data set: Antimalarial activity against CQ-resistant Plasmodium falciparum W2 assessed as parasite growth inhibition after 48 hrs by YOYO-1 dye based flow cytometry. The class given is functional, organism-based. Conditions: W2, 48 h. In outline: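 W2 strain cultured in RPMI-1640 with 10% human serum, sorbitol-synchronized (5%). Ring-stage microcultures exposed to a range of compound concentrations (DMSO ≤0.1% final; 0.1% DMSO controls) for 48 h. Fixed 48 h in 1% formaldehyde/PBS pH 7.4 at room temperature, stained with 1 nM YOYO-1 in 0.1% Triton X-100/PBS, and parasitemia read by flow cytometry. IC50 from nonlinear fit of duplicate experiments.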
`COc1ccc(C(=O)/C=C/c2ccc(OCC(=O)O)cc2)cc1`: the IC50 was > 10000 nM. As for `O=C(O)COc1ccc(/C=C/C(=O)c2ccccc2)cc1`, the IC50 is > 10000 nM. In the case of `O=Cc1ccc(OCC(=O)NCCNc2ccnc3cc(Cl)ccc23)cc1`, the IC50 amounted to 419 nM. For the compound `O=Cc1ccc(OCC(=O)NCCCNc2ccnc3cc(Cl)ccc23)cc1`, the IC50 turned out to be 73.4 nM. In the case of `O=Cc1ccc(OCC(=O)NCCCCNc2ccnc3cc(Cl)ccc23)cc1`, the IC50 is 444 nM.

With `O=Cc1ccc(OCC(=O)NCCCCCCNc2ccnc3cc(Cl)ccc23)cc1`, the IC50 was 875 nM. For the compound `O=C(COc1ccc(/C=C/C(=O)c2ccccc2)cc1)NCCNc1ccnc2cc(Cl)ccc12`, the IC50 was 905 nM. Regarding `O=C(COc1ccc(/C=C/C(=O)c2ccccc2)cc1)NCCCNc1ccnc2cc(Cl)ccc12`, the IC50 was determined as 109 nM.

With `O=C(COc1ccc(/C=C/C(=O)c2ccccc2)cc1)NCCCCNc1ccnc2cc(Cl)ccc12`, the IC50 stood at 139 nM. Take `COc1ccc(C(=O)/C=C/c2ccc(OCC(=O)NCCNc3ccnc4cc(Cl)ccc34)cc2)cc1`: the IC50 was found to be 379 nM. In the case of `COc1ccc(C(=O)/C=C/c2ccc(OCC(=O)NCCCNc3ccnc4cc(Cl)ccc34)cc2)cc1`, the IC50 turned out to be 221 nM. For the compound `COc1ccc(C(=O)/C=C/c2ccc(OCC(=O)NCCCCNc3ccnc4cc(Cl)ccc34)cc2)cc1`, the IC50 turned out to be 63 nM. With `COc1ccc(C(=O)/C=C/c2ccc(OCC(=O)NCCCCCCNc3ccnc4cc(Cl)ccc34)cc2)cc1`, the IC50 was 35.4 nM. With `O=C(O)COc1ccc(C(=O)/C=C/c2ccccc2)cc1`, the IC50 was > 10000 nM. Regarding `COc1ccc(/C=C/C(=O)c2ccc(OCC(=O)O)cc2)cc1`, the IC50 was > 10000 nM.

Consider `CC(=O)c1ccc(OCC(=O)NCCNc2ccnc3cc(Cl)ccc23)cc1`, for which the IC50 came to 558 nM. The same measure, in the same setting: the value for `CC(=O)c1ccc(OCC(=O)NCCCNc2ccnc3cc(Cl)ccc23)cc1` was 173 nM. The same measure, in the same setting: the value for `CC(=O)c1ccc(OCC(=O)NCCCCNc2ccnc3cc(Cl)ccc23)cc1` was 148 nM; that for `CC(=O)c1ccc(OCC(=O)NCCCCCCNc2ccnc3cc(Cl)ccc23)cc1` was 71.1 nM; that for `O=C(COc1ccc(C(=O)/C=C/c2ccccc2)cc1)NCCNc1ccnc2cc(Cl)ccc12` was 840 nM.

Consider `O=C(COc1ccc(C(=O)/C=C/c2ccccc2)cc1)NCCCNc1ccnc2cc(Cl)ccc12`, for which the IC50 turned out to be 46.3 nM. Still for that read-out and setting: the figure for `O=C(COc1ccc(C(=O)/C=C/c2ccccc2)cc1)NCCCCNc1ccnc2cc(Cl)ccc12` is 398 nM; for `O=C(COc1ccc(C(=O)/C=C/c2ccccc2)cc1)NCCCCCCNc1ccnc2cc(Cl)ccc12` it is 4070 nM; for `COc1ccc(/C=C/C(=O)c2ccc(OCC(=O)NCCNc3ccnc4cc(Cl)ccc34)cc2)cc1` it is 2740 nM. The same measure, in the same setting: the value for `COc1ccc(/C=C/C(=O)c2ccc(OCC(=O)NCCCNc3ccnc4cc(Cl)ccc34)cc2)cc1` was 50.5 nM; that for `COc1ccc(/C=C/C(=O)c2ccc(OCC(=O)NCCCCNc3ccnc4cc(Cl)ccc34)cc2)cc1` was 170 nM. For `COc1ccc(/C=C/C(=O)c2ccc(OCC(=O)NCCCCCCNc3ccnc4cc(Cl)ccc34)cc2)cc1`, the IC50 stood at 17.8 nM. Consider `C[C@@H]1CC[C@H]2[C@@H](C)C(=O)O[C@@H]3O[C@@]4(C)CC[C@@H]1[C@]32OO4` [ARTEMISININ], for which the IC50 was 6.5 nM.

Another data set relates to HeLa. Nature of the data set: Cytotoxicity against human HeLa cells after 24 hrs by trypan blue dye exclusion assay. The class given is cell-based.
Conditions: not given
A digest of the protocol:
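HeLa cells grown in DMEM with penicillin/streptomycin. Compound from DMSO stock was added once cultures reached 70% confluency, then incubated 24 h at 37 °C under CO₂. Cells were PBS-washed, detached with 0.25% trypsin for 5 min, and resuspended in PBS. Trypan blue was added for about 10 min at room temperature. Viable and dead cells were counted by hemacytometer, and IC₅₀ derived.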
For `COc1ccc(C(=O)/C=C/c2ccc(OCC(=O)NCCCCCCNc3ccnc4cc(Cl)ccc34)cc2)cc1`, the IC50 is 40000 nM. Still for that read-out and setting: the figure for `COc1ccc(/C=C/C(=O)c2ccc(OCC(=O)NCCCCCCNc3ccnc4cc(Cl)ccc34)cc2)cc1` is 25000 nM.

Tested on in a further data set: not listed separately
Nature of the data set: Selectivity index, ratio of IC50 for human HeLa cells to IC50 for CQ-resistant Plasmodium falciparum W2. To be noted: read-out: Ratio IC50. It counts as toxicity, cell-based. In outline:
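Ratio of HeLa IC50 to W2 IC50. HeLa cells grown in DMEM with penicillin/streptomycin to 70% confluency, dosed from DMSO stocks, and incubated 24 h at 37 °C in CO2. Cells were then washed, trypsinized, stained with trypan blue for about 10 min at room temperature, and viable/dead cells counted by hemacytometer. IC50 fitted from counts.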
As to `COc1ccc(C(=O)/C=C/c2ccc(OCC(=O)NCCCCCCNc3ccnc4cc(Cl)ccc34)cc2)cc1`, the selectivity ratio is 1130. As to `COc1ccc(/C=C/C(=O)c2ccc(OCC(=O)NCCCCCCNc3ccnc4cc(Cl)ccc34)cc2)cc1`, the selectivity ratio was found to be 1400.
